Active and inactive are the calls of the source.
Experiments:
Assay type in all cases: functional
Mus musculus [1] = organism: Mus musculus; experiment: Stimulation of cytokine secretion in C57BL/6 mouse HMNCs assessed as increase in IFN gamma secretion at 25 nM measured after 72 hrs by ELISA
Mus musculus [2] = organism: Mus musculus; experiment: Stimulation of cytokine secretion in C57BL/6 mouse HMNCs assessed as increase in IL-17 secretion measured after 72 hrs by ELISA
Mus musculus [3] = organism: Mus musculus; experiment: Stimulation of cytokine secretion in C57BL/6 mouse HMNCs assessed as increase in IL-4 secretion at 25 nM measured after 72 hrs by ELISA
Mus musculus [4] = organism: Mus musculus; experiment: Stimulation of cytokine secretion in C57BL/6 mouse HMNCs assessed as increase in IL-2 secretion at 25 nM measured after 24 hrs by ELISA
Method in brief: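 Mouse hepatic mononuclear cells were exposed to the α-GalCer analogues. IL-2 secretion was read 24 h after treatment. Results were expressed as relative activity, mean ± SEM, from n = 3 biological replicates.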

Mus musculus [5] = organism: Mus musculus; experiment: Stimulation of cytokine secretion in C57BL/6 mouse HMNCs assessed as increase in IL-17 secretion at 25 nM measured after 72 hrs by ELISA
Mus musculus [6] = organism: Mus musculus; experiment: Stimulation of cytokine secretion in C57BL/6 mouse HMNCs assessed as increase in IL-17 secretion at 5 to 125 nM measured after 72 hrs by ELISA
Mus musculus [7] = organism: Mus musculus; experiment: Antiinflammatory activity in C57BL/6 mouse HMNCs assessed as reduction in IL-17 secretion at 5 to 125 nM

Measured: Activity

CCCCCCCCCCCCCC[C@@H](O)[C@@H](O)[C@H](CO[C@H]1O[C@H](CO)[C@H](O)[C@H](O)[C@H]1O)NC(=O)CCCCCCCCCCCOCCCCCCCCCCOCC
active: Mus musculus [1] | Mus musculus [2] Dose-dependent effect | Mus musculus [3] | Mus musculus [4] | Mus musculus [5]

CCCCCCCCCCCCCC[C@@H](O)[C@@H](O)[C@H](CO[C@H]1O[C@H](CO)[C@H](O)[C@H](O)[C@H]1O)NC(=O)CCCCCCCCCCCCOCCCCCCCCOCCC
active: Mus musculus [1] | Mus musculus [3] | Mus musculus [4] | Mus musculus [5]

CCCCCCCCCCCCCC[C@@H](O)[C@@H](O)[C@H](CO[C@H]1O[C@H](CO)[C@H](O)[C@H](O)[C@H]1O)NC(=O)CCCCCCCCCCCCOCCCCCCCCCOCC
active: Mus musculus [1] | Mus musculus [2] Dose-dependent effect | Mus musculus [3] | Mus musculus [4] | Mus musculus [5]

CCCCCCCCCCCCCC[C@@H](O)[C@@H](O)[C@H](CO[C@H]1O[C@H](CO)[C@H](O)[C@H](O)[C@H]1O)NC(=O)CCCCCCCCCCCCCCOCCCCCCOCCC
active: Mus musculus [1] | Mus musculus [3] | Mus musculus [4] | Mus musculus [5]

CCCCCCCCCCCCCC[C@@H](O)[C@@H](O)[C@H](CO[C@H]1O[C@H](CO)[C@H](O)[C@H](O)[C@H]1O)NC(=O)CCCCCCCCCCCOCCCCCCCCCOCCC
active: Mus musculus [1] | Mus musculus [3] | Mus musculus [4] | Mus musculus [5]

CCCCCCCCCCCCCC[C@@H](O)[C@@H](O)[C@H](CO[C@H]1O[C@H](CO)[C@H](O)[C@H](O)[C@H]1O)NC(=O)CCCCCCCCCCCCCCCCOCCCCOCCC
active: Mus musculus [1] | Mus musculus [3] | Mus musculus [6] | Mus musculus [4] | Mus musculus [5] | Mus musculus [7]

CCCCCCCCCCCCCC[C@@H](O)[C@@H](O)[C@H](CO[C@H]1O[C@H](CO)[C@H](O)[C@H](O)[C@H]1O)NC(=O)CCCCCCCCCCCCCCCCOCCCCCOCC
active: Mus musculus [1] | Mus musculus [3] | Mus musculus [4] | Mus musculus [5]

CCCCCCCCCCCCCCCCCCCCCCCCCC(=O)N[C@@H](CO[C@H]1O[C@H](CO)[C@H](O)[C@H](O)[C@H]1O)[C@H](O)[C@H](O)CCCCCCCCCCCCCC
active: Mus musculus [1] | Mus musculus [3]

CCCCCCCCCCCCCC[C@@H](O)[C@@H](O)[C@H](CO[C@H]1O[C@H](CO)[C@H](O)[C@H](O)[C@H]1O)NC(=O)CCCCCCCCCCCCCCOCCCCCCCOCC
active: Mus musculus [1] | Mus musculus [3] | Mus musculus [4] | Mus musculus [5]

Source: ChEMBL document CHEMBL4396881, “Improved Th17 Selectivity of α-Galactosylceramide via Noncovalent Interactions with Diether Moiety” (ACS Med Chem Lett, 2019)
